{
  "source": "paper PMC4684756",
  "about": "(Nature immunology, 2015)",
  "key": {"[1]": {"target": "pCPA12 / H-2L^d mini-MHC m31r (murine)", "assay": "SPR"}, "[2]": {"target": "p4B10 / H-2L^d mini-MHC m31r (murine)", "assay": "SPR"}, "[3]": {"target": "pCPB7 / H-2L^d mini-MHC m31r (murine)", "assay": "SPR"}, "[4]": {"target": "pCPE3 / H-2L^d mini-MHC m31r (murine)", "assay": "SPR"}, "[5]": {"target": "pCPC5 / H-2L^d mini-MHC m31r (murine)", "assay": "SPR"}, "[6]": {"target": "pCPB9 / H-2L^d mini-MHC m31r (murine)", "assay": "SPR"}, "CD8+ 42F3 T cells": {"tested_on": "CD8+ 42F3 T cells", "assay": "IL-2 release dose response of CD8+ 42F3 T cells to peptide-pulsed APCs", "format": "cell-based, murine", "conditions": "for maximal IL-2 response (high / medium / low): transduced CD8+ 42F3 cells, among CD8-dependent agonists; for IL-2 agonist character (in words): titrated IL-2 response in CD8+ 42F3 T cells", "how_it_was_run": "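Murine 58−/− hybridoma (TCRα−β−) expressing CD8αβ, retrovirally transduced with 42F3 TCR, co-cultured 1:1 with LM1.8-L^dW97R APCs (5x10⁴ cells; grown in RPMI/10% FBS) and titrated peptide for 20 h at 37°C. Peptide stocks were 50mM in DMSO, diluted in RPMI. IL-2 in supernatants was measured by HRP-colorimetric ELISA. EC50 and Emax came from the titration curves.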"}},
  "note": "“Also recorded” adds a separate entry of the source.",
  "data": [
    {"substance": "42F3 TCR", "values": [
      {"measurement": "Kd", "setting": "[1]", "value": 2000, "unit": "nM"},
      {"measurement": "koff", "setting": "[1]", "value": 0.0579, "unit": "s⁻¹"},
      {"measurement": "kon", "setting": "[1]", "value": 31400, "unit": "M⁻¹ s⁻¹"},
      {"measurement": "Kd", "setting": "[2]", "value": 10000, "unit": "nM"},
      {"measurement": "koff", "setting": "[2]", "value": "> 0.5", "unit": "s⁻¹"},
      {"measurement": "koff", "setting": "[3]", "value": 0.0579, "unit": "s⁻¹"},
      {"measurement": "kon", "setting": "[3]", "value": 495000, "unit": "M⁻¹ s⁻¹"},
      {"measurement": "Kd", "setting": "[4]", "value": 700, "unit": "nM"},
      {"measurement": "koff", "setting": "[4]", "value": 0.166, "unit": "s⁻¹"},
      {"measurement": "kon", "setting": "[4]", "value": 58600, "unit": "M⁻¹ s⁻¹"},
      {"measurement": "Kd", "setting": "[5]", "value": 1000, "unit": "nM"},
      {"measurement": "koff", "setting": "[5]", "value": 0.197, "unit": "s⁻¹"},
      {"measurement": "koff", "setting": "[6]", "value": 0.0668, "unit": "s⁻¹"}
    ]},
    {"substance": "FLSPFWFDI [p5E8]", "values": [
      {"measurement": "maximal IL-2 response (high / medium / low)", "setting": "CD8+ 42F3 T cells", "value": "high"}
    ]},
    {"substance": "MPAGRPWDL [pCPE3]", "values": [
      {"measurement": "IL-2 agonist character (in words)", "setting": "CD8+ 42F3 T cells", "value": "weak agonist; also recorded: partial agonist"}
    ]},
    {"substance": "SPAPRPLDL [pCPC5]", "values": [
      {"measurement": "IL-2 agonist character (in words)", "setting": "CD8+ 42F3 T cells", "value": "partial IL-2 responses; also recorded: partial agonist"}
    ]},
    {"substance": "VPYMAEFGM [pCPA12]", "values": [
      {"measurement": "IL-2 agonist character (in words)", "setting": "CD8+ 42F3 T cells", "value": "partial IL-2 responses; also recorded: partial agonist"},
      {"measurement": "maximal IL-2 response (high / medium / low)", "setting": "CD8+ 42F3 T cells", "value": "medium"}
    ]}
  ]
}
